Measurements from ChEMBL document CHEMBL2202986, “Guaianolide sesquiterpene lactones, a source to discover agents that selectively inhibit acute myelogenous leukemia stem and progenitor cells” (J Med Chem, 2012).

Tests used:
[1] = Antitumor activity against mixed-lineage human leukemia cells xenografted in NOD/SCID mouse assessed as inhibition of cancer cell engrafting at 100 mg/kg, po qd administered every other day total of seven doses starting from 8 weeks post grafting measured on day 35; format: functional
[2] = Antitumor activity against mixed-lineage human leukemia cells xenografted in NOD/SCID mouse assessed as reduction of CD45+CD33+ cells in bone marrow at 100 mg/kg, po qd administered every other day total of seven doses starting from 8 weeks post grafting measured on day 35 (reference value: 9.8 %); format: functional, Leukemia cell; design: scale not given: the % may be the effect or the level left
[3] = Antitumor activity against human leukemia stem/progenitor cells xenografted in NOD/SCID mouse assessed as reduction of CD45+CD33+ cells in bone marrow at 100 mg/kg, po qd administered every other day total of seven doses starting from 8 weeks post grafting measured on day 85; format: functional; design: scale not given: the % may be the effect or the level left
Outline: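 NOD/SCID mice, sublethally irradiated (280cGay), received primary AML M5 patient cells via tail vein in PBS 6−10 h later. From 8 weeks after engraftment, aqueous drug was given orally every other day for seven doses. Surviving mice were sacrificed on day 85 post-inoculation, and human CD45⁺CD33⁺ cells in bone marrow were measured by flow cytometry.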

[4] = Antitumor activity against human leukemia stem/progenitor cells xenografted in NOD/SCID mouse assessed as survival rate at 100 mg/kg, po qd administered every other day total of seven doses starting from 8 weeks post grafting measured on day 85; format: functional
Outline: (§1)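 NOD/SCID mice were sublethally irradiated (280cGay), then 6−10 h later given primary AML M5 patient cells via tail vein in PBS. From 8 weeks postinoculation, aqueous solution was given orally at 100 mg/kg every other day for seven doses. Survival was followed, Kaplan−Meier, n = 6 per treated group and n = 7 untreated controls. Survivors at day 85 had bone marrow analysed for human CD45⁺CD33⁺ cells.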

[5] = Antitumor activity against human leukemia stem/progenitor cells xenografted in NOD/SCID mouse assessed as survival time at 100 mg/kg, po qd administered every other day total of seven doses starting from 8 weeks post grafting (reference value: 43 days); format: functional; outline: as §1
[6] = Drug degradation in HEPES buffer at pH 7.4 assessed as release of PTL; format: physicochemical
Outline: (§2)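 A 20 μL aliquot of prodrug solution was added to 980 μL HEPES buffer (pH 7.4, or below 5.0) and incubated at 37 °C. Samples were withdrawn over time, and prodrug and released parent were quantified by HPLC (mean, SD, n = 4).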

[7] = Drug degradation in HEPES buffer at pH <5 assessed as release of PTL; format: physicochemical; outline: as §2
Plasma = assay: Drug metabolism in mouse plasma assessed as release of PTL; format: ADME, cell-free
Outline: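 A 20 μL aliquot of prodrug solution was added to 980 μL blank mouse plasma and incubated at 37 °C. Prodrug and released parent drug concentrations were measured over time by HPLC (mean, SD, n = 4).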

[8] = Drug degradation in mouse plasma assessed as release of PTL up to 2.5 hrs; conditions: pH 7.4
[9] = Cytotoxicity against human leukemia stem/progenitor cells assessed as cell viability at 0.5 uM after 18 hrs by annexin-V labeling-based flow cytometry; format: functional; conditions: read-out: Activity
Outline: (§3)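 Primary leukemia cells from AML patient blood were treated for 18 h in serum-free IMDM, then stained with CD34-APC and CD38-PECy7 for 30 min. After washing in cold PBS, cells were labelled with Annexin-V–FITC/PI for 15 min at room temperature and read by flow cytometry. Viability of total and CD34⁺ cells was normalized to untreated controls (mean, SD).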

[10] = Reduction in colony forming units of leukemia stem/progenitor cells at 0.1 uM after 15 to 20 days; format: functional, Homo sapiens
Outline: (§4)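 Mononuclear cells from AML patient […] were exposed to drug for 18 h in serum-free IMDM, then plated in triplicate in M3434 methylcellulose. Total colonies (CFC-Mix, CFC-GM, CFC-G, CFC-M, BFU-E) were scored by morphology after 15−20 days.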

[11] = Reduction in colony forming units of leukemia stem/progenitor cells at 0.05 uM after 15 to 20 days; format: functional, Homo sapiens; outline: as §4
[12] = Cytotoxicity against human leukemia stem/progenitor cells assessed as viable CD34+ cells at 0.5 uM after 18 hrs by annexin-V labeling-based flow cytometry; format: functional, CD34+ cell; outline: as §3
[13] = Cytotoxicity against human leukemia stem/progenitor cells assessed as cell viability at 0.1 uM after 18 hrs by annexin-V labeling-based flow cytometry; format: functional; conditions: in the assay text read “leukemia cells” for “leukemia stem/progenitor cells”, read-out: Activity; outline: as §3
[14] = Cytotoxicity against human HL60/A cells after 18 hrs by annexin-V labeling-based flow cytometry; format: functional, cell-based
HL-60 = assay: Cytotoxicity against human HL60 cells after 18 hrs by annexin-V labeling-based flow cytometry; format: functional, cell-based; conditions: HL-60, 18 h
[15] = Cytotoxicity against human leukemia stem/progenitor cells assessed as viable CD34+ cells at 0.1 uM after 18 hrs by annexin-V labeling-based flow cytometry; format: functional, CD34+ cell; outline: as §3
[16] = Antitumor activity against human leukemia stem/progenitor cells xenografted in NOD/SCID mouse assessed as survival time at 1 mg/kg, iv administered every other day total of four doses starting from 8 weeks post grafting (reference value: 43 days)

SMILES	inhibition in vivo at 100 mg/kg [1]	Activity [2]	Activity [3]	survival at 100 mg/kg [4]	Survival [5]	Drug degradation [6]	Drug degradation [7]	Drug metabolism (Plasma)	Drug degradation [8]	viability at 0.5 µM [9]	CFU [10]	CFU [11]	Activity [12]	viability at 0.1 µM [13]	IC50 [14]	IC50 (HL-60)	Activity [15]	Survival [16]
C/C1=C\CC[C@@]2(C)O[C@@H]2[C@H]2OC(=O)[C@@H](CN(C)C)[C@@H]2CC1.O=C(O)/C=C/C(=O)O [(DIMETHYLAMINO)PARTHENOLIDE FUMARIC ACID SALT]	42%	5.7%	35%	17%	66 days	Active	Not Active	Active	0.1 µg/mL	–	–	–	–	–	–	–	–	–
COc1cccc2c1C(=O)c1c(O)c3c(c(O)c1C2=O)C[C@@](O)(C(=O)CO)C[C@@H]3O[C@H]1C[C@H](N)[C@H](O)[C@H](C)O1 [DOXORUBICIN]	–	–	–	–	–	–	–	–	–	49.1%	170	165	49.1%	37.6%	6.7 µM	0.05 µM	115%	22 days
